Reference: ChEMBL document CHEMBL4706708, “Improving the solubility of anti-proliferative thieno[2,3-b]quinoline-2-carboxamides” (Bioorg Med Chem, 2021)
Converted amounts (≈) assume the structure as drawn.

What was measured:
MDA-MB-231 = experiment: Antiproliferative activity against human MDA-MB-231 cells assessed as cell growth at 1 uM measured after 3 days by [3H]-thymidine incorporation assay relative to control; format: functional; conditions: MDA-MB-231, 72 h, time 3 day, read-out: Activity
In short: (§1)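 HCT116 and MDA-MB-231 cells from ATCC, seeded at 3000 cells/well, exposed to inhibitor for three days; 0.04 µCi 3H-thymidine added per well 5 h before harvest onto glass fibre filters, incorporation counted by scintillation and expressed relative to untreated controls. Triplicate wells, at least two independent experiments. Single-point screen at 1 µM; IC50 determined from varying concentrations.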

[1] = Thermodynamic solubility of compound in water measured after 15 mins RP-HPLC analysis; format: physicochemical; conditions: read-out: Therm_solubility
HCT-116 = experiment: Antiproliferative activity against human HCT-116 cells assessed as cell growth at 1 uM measured after 3 days by [3H]-thymidine incorporation assay relative to control; format: functional; conditions: HCT-116, 72 h, time 3 day, read-out: Activity; in short: as §1

| SMILES | growth at 1 µM (MDA-MB-231) [%] | solubility thermodynamic at 0.25 h [1] [µg/mL] | growth at 1 µM (HCT-116) [%] |
| --- | --- | --- | --- |
| Nc1c(C(=O)Nc2cccc(Cl)c2)sc2nc3c(cc12)CN(Cc1ccccc1)CC3 | 80.5 | 0.213 (≈ 0.474 µM) | 89.9 |
| Cc1ccccc1NC(=O)c1sc2nc3c(cc2c1N)CN(Cc1ccccc1)CC3 | 109 | 0.26 (≈ 0.607 µM) | 96.4 |
| COc1ccc(NC(=O)c2sc3nc4c(cc3c2N)CN(Cc2ccccc2)CC4)cc1 | 94.1 | 0.197 (≈ 0.443 µM) | 87.4 |
| CC(=O)c1cc2c(N)c(C(=O)Nc3ccccc3Cl)sc2nc1C | 99.6 | 0.13 (≈ 0.361 µM) | 87.3 |
| CN1CCc2nc3sc(C(=O)Nc4ccccc4)c(N)c3cc2C1 | 91.2 |  | 100 |
| Nc1c(C(=O)Nc2ccc3c(c2)OCCO3)sc2nc3c(cc12)CN(Cc1ccccc1)CC3 | 94.9 | 0.7 (≈ 1.48 µM) | 83.2 |
| CC(=O)c1cc2c(N)c(C(=O)Nc3cccc(C(F)(F)F)c3C)sc2nc1C | 67.7 | 1.17 (≈ 2.87 µM) | 106 |
| Nc1c(C(=O)Nc2cccc3ncccc23)sc2nc3c(cc12)C(=O)CCC3 | 96.9 | 0.41 (≈ 1.06 µM) | 96.3 |
| CC(=O)c1cc2c(N)c(C(=O)Nc3cncc4ccccc34)sc2nc1C | 105 | 0.09 (≈ 0.239 µM) | 96.2 |
| COc1cccc(NC(=O)c2sc3nc4c(cc3c2N)CN(Cc2ccccc2)CC4)c1 | 90.7 | 0.3 (≈ 0.675 µM) | 85.2 |
| CC(=O)c1cc2c(N)c(C(=O)Nc3cccc4ccncc34)sc2nc1C | 101 | 1.06 (≈ 2.82 µM) | 108 |
| Nc1c(C(=O)Nc2cncc3ccccc23)sc2nc3c(cc12)C(=O)CCC3 | 111 | 0.71 (≈ 1.83 µM) | 97.8 |
| Nc1c(C(=O)Nc2ccccn2)sc2nc3c(cc12)C(=O)CCC3 | 27 | 0.64 (≈ 1.89 µM) | 10.2 |
| Nc1c(C(=O)Nc2ccccc2)sc2nc3c(cc12)CN(C(=O)OCc1ccccc1)CC3 | 17.5 | 1.93 (≈ 4.21 µM) | 3.1 |
| Nc1c(C(=O)Nc2ccccc2)sc2nc3c(cc12)CNCC3 | 89.7 | 40.5 (≈ 125 µM) | 100 |
| Nc1c(C(=O)Nc2cccc3cccnc23)sc2nc3c(cc12)CN(Cc1ccccc1)CC3 | 104 | 1.17 (≈ 2.51 µM) | 98.2 |
| Cc1c(F)cccc1NC(=O)c1sc2nc3c(cc2c1N)CN(Cc1ccccc1)CC3 | 97.3 | 0.84 (≈ 1.88 µM) | 98.1 |
| COc1cccc(NC(=O)c2sc3nc(C)c(C(C)=O)cc3c2N)c1 | 96 | 1.1 (≈ 3.09 µM) | 96.5 |
| Cc1nc2sc(C(=O)Nc3ccncc3)c(N)c2cc1C(C)O (stereo not drawn) | 113 | 2.85 (≈ 8.68 µM) | 111 |
| Cc1ccccc1NC(=O)c1sc2nc3c(cc2c1N)COCC3 | 103 | 7.52 (≈ 22.2 µM) | 101 |
| Cc1nc2sc(C(=O)Nc3cccc4ncccc34)c(N)c2cc1C(C)O (stereo not drawn) | 112 | 0.89 (≈ 2.35 µM) | 92 |
| Cc1nc2sc(C(=O)Nc3ccnc4ccccc34)c(N)c2cc1C(C)O (stereo not drawn) | 107 | 18.5 (≈ 49 µM) | 93.6 |
| CN1CCc2nc3sc(C(=O)Nc4cccc5ccccc45)c(N)c3cc2C1 | 89 | 2.17 (≈ 5.59 µM) | 93.5 |
| CC(=O)c1cc2c(N)c(C(=O)Nc3ccccn3)sc2nc1C | 92.9 | 0.45 (≈ 1.38 µM) | 91.7 |
| Nc1c(C(=O)Nc2ccccc2)sc2nc3c(cc12)COCC3 | 98.9 | 1.03 (≈ 3.17 µM) | 91.5 |
| Cc1nc2sc(C(=O)Nc3cccc4cccnc34)c(N)c2cc1C(C)O (stereo not drawn) | 102 |  | 110 |
| Cc1nc2sc(C(=O)Nc3cccc4c3OCCO4)c(N)c2cc1C(C)O (stereo not drawn) | 62.3 | 3.06 (≈ 7.94 µM) | 58.4 |
| CC(=O)c1cc2c(N)c(C(=O)Nc3cccc(F)c3C)sc2nc1C | 114 | 0.35 (≈ 0.979 µM) | 103 |
| Cc1nc2sc(C(=O)Nc3ccccn3)c(N)c2cc1C(C)O (stereo not drawn) | 93.8 | 5.43 (≈ 16.5 µM) | 96.5 |
| COc1ccc(NC(=O)c2sc3nc(C)c(C(C)O)cc3c2N)cc1 (stereo not drawn) | 114 | 1.79 (≈ 5.01 µM) | 97.5 |
